What was measured:
[1] = Neuroprotective activity against H2O2-induced cell damage in human HBMEC2 cells assessed as increase in cell viability preincubated for 24 hrs followed by H2O2 addition and measured after 4 hrs by MTT assay; assay type: functional, cell-based; conditions: HBMEC-2
How it was run: (§1)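 Cells at 3.5×10^4 cells/mL in 96-well plates were grown 24 h (37 °C, 5% CO2). Test agent was added at five concentrations for 24 h, then H2O2 (4.8 mM stock) to model and drug wells. After PBS washes, MTT (5 mg/mL) was added for 4 h, formazan was dissolved in DMSO and OD was read at 550 nm. Proliferation rate = (drug − injury OD)/(control − injury OD). EC50 came from a formula using maximum concentration and summed, maximal and minimal rates.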

SH-SY5Y = test: Neuroprotective activity against H2O2-induced cell damage in human SH-SY5Y cells assessed as increase in cell viability preincubated for 24 hrs followed by H2O2 addition and measured after 4 hrs by MTT assay; assay type: functional, cell-based; how it was run: as §1

Structure (SMILES) | EC50 [1] [µM] | EC50 (SH-SY5Y) [µM]
COc1ccc(OC)c(/C=C/C(=O)NCc2ccc(OCc3nc(C)c(C)nc3C)c(OC)c2)c1 | 11.8 | 11
COc1cc(CNC(=O)/C=C/c2cc(OC)c(OC)c(OC)c2)ccc1OCc1nc(C)c(C)nc1C | 3.55 | 11.5
COc1cc(CNC(=O)CCCC/C=C/C(C)C)ccc1O [CAPSAICIN] | 16.4 | 14
COc1cc(CNC(=O)/C=C/c2ccc(O)cc2)ccc1O | 8.04 | 6
CC1=NN(c2ccccc2)C(=O)C1 [EDARAVONE] | 4.61 | 3.75
COc1cc(CNC(=O)/C=C/c2ccc(OCc3nc(C)c(C)nc3C)cc2)ccc1O | 12.5 | 5.37
COc1cccc(/C=C/C(=O)NCc2ccc(OCc3nc(C)c(C)nc3C)c(OC)c2)c1 | 9.87 | 4.32
COc1ccc(/C=C/C(=O)NCc2ccc(OCc3nc(C)c(C)nc3C)c(OC)c2)cc1O | 13.5 | 8.56
COc1cc(CNC(=O)/C=C/c2ccc(OC)c(OC)c2OC)ccc1O | 4.82 | 7.45
COc1ccc(/C=C/C(=O)NCc2ccc(OCc3nc(C)c(C)nc3C)c(OC)c2)cc1OC | 15.8 | 4.47
COc1ccc(/C=C/C(=O)NCc2ccc(O)c(OC)c2)cc1O | 11.8 | 7.85
COc1cc(CNC(=O)/C=C/c2cccc(OC)c2OC)ccc1O | 13.1 | 5.49
COc1cc(CNC(=O)/C=C/c2ccc(O)cc2)ccc1OCc1nc(C)c(C)nc1C | 6.23 | 3.74
COc1cc(/C=C/C(=O)NCc2ccc(O)c(OC)c2)cc(OC)c1 | 7.81 | 4.86
COc1cc(CNC(=O)/C=C/c2cccc(OC)c2OC)ccc1OCc1nc(C)c(C)nc1C | 6.31 | 7.15
COc1cc(CNC(=O)/C=C/c2cccc(O)c2)ccc1OCc1nc(C)c(C)nc1C | 6.17 | 3.68
COc1cc(CNC(=O)/C=C/c2cccc(OCc3nc(C)c(C)nc3C)c2)ccc1OCc1nc(C)c(C)nc1C | 12.8 | 8.7
COc1cc(/C=C/C(=O)NCc2ccc(O)c(OC)c2)ccc1O | 6.34 | 9.3
COc1cc(CNC(=O)/C=C/c2ccccc2O)ccc1O | 7.46 | 9.76
COc1cc(CNC(=O)/C=C/c2cc(OC)c(OC)c(OC)c2)ccc1O | 2.59 | 5.91
COc1cc(CNC(=O)/C=C/c2ccc(OCc3nc(C)c(C)nc3C)cc2)ccc1OCc1nc(C)c(C)nc1C | 21.4 | 7.77
COc1cc(CNC(=O)/C=C/c2ccccc2O)ccc1OCc1nc(C)c(C)nc1C | 6.07 | 5.3

Structure (SMILES) | EC50 [1] [µM] | EC50 (SH-SY5Y) [µM]
COc1cc(CNC(=O)/C=C/c2ccccc2OCc2nc(C)c(C)nc2C)ccc1O | 6.65 | 12
COc1cc(CNC(=O)/C=C/c2ccccc2)ccc1O | 9.8 | 3.66
COc1cc(CNC(=O)/C=C/c2ccc(OC)c(OCc3nc(C)c(C)nc3C)c2)ccc1OCc1nc(C)c(C)nc1C | 14.6 | 11.6
COc1ccc(/C=C/C(=O)NCc2ccc(OCc3nc(C)c(C)nc3C)c(OC)c2)cc1 | 6.56 | 5.05
COc1cc(CNC(=O)/C=C/c2ccc(OC)c(OCc3nc(C)c(C)nc3C)c2)ccc1O | 9.3 | 9.25
COc1cc(CNC(=O)/C=C/c2ccc(OCc3nc(C)c(C)nc3C)c(OC)c2)ccc1O | 11.6 | 10.2
COc1cc(/C=C/C(=O)NCc2ccc(OCc3nc(C)c(C)nc3C)c(OC)c2)ccc1O | 5.81 | 13.4
COc1ccc(OC)c(/C=C/C(=O)NCc2ccc(O)c(OC)c2)c1 | 10.5 | 9.5
Cc1nc(C)c(C)nc1C [LIGUSTRAZINE] | 15.2 | 17.6
COc1cc(CNC(=O)/C=C/c2ccccc2)ccc1OCc1nc(C)c(C)nc1C | 4.99 | 7.31
COc1cccc(/C=C/C(=O)NCc2ccc(O)c(OC)c2)c1 | 7.11 | 5.24
COc1cc(CNC(=O)/C=C/c2cccc(OCc3nc(C)c(C)nc3C)c2)ccc1O | 10.6 | 8.09
COc1cc(/C=C/C(=O)NCc2ccc(OCc3nc(C)c(C)nc3C)c(OC)c2)cc(OC)c1 | 12.9 | 8.66
COc1cc(OC)c(OC)cc1/C=C/C(=O)NCc1ccc(OCc2nc(C)c(C)nc2C)c(OC)c1 | 12.5 | 3.62
COc1cc(CNC(=O)/C=C/c2ccccc2OCc2nc(C)c(C)nc2C)ccc1OCc1nc(C)c(C)nc1C | 15.1 | 6.28
COc1cc(/C=C/C(=O)NCc2ccc(OCc3nc(C)c(C)nc3C)c(OC)c2)ccc1OCc1nc(C)c(C)nc1C | 14.5 | 11.1
COc1cc(CNC(=O)/C=C/c2cccc(O)c2)ccc1O | 5.75 | 8.62
COc1cc(CNC(=O)/C=C/c2ccc(OC)c(OC)c2)ccc1O | 8.85 | 11
COc1cc(CNC(=O)/C=C/c2ccc(OC)c(OC)c2OC)ccc1OCc1nc(C)c(C)nc1C | 18.1 | 3.84
COc1ccccc1/C=C/C(=O)NCc1ccc(OCc2nc(C)c(C)nc2C)c(OC)c1 | 12 | 7.15
COc1ccc(/C=C/C(=O)NCc2ccc(O)c(OC)c2)cc1 | 10.4 | 11.4
COc1cc(CNC(=O)/C=C/c2ccccc2OC)ccc1O | 6.48 | 5.98
